{
  "source": "paper PMC6810698",
  "about": "(European journal of nuclear medicine and molecular imaging, 2019)",
  "key": {"SV2A [1]": {"target": "T1, SV2A (Macaca mulatta, UniProt H9EQH8)", "T1 sequence (H9EQH8 1-742)": "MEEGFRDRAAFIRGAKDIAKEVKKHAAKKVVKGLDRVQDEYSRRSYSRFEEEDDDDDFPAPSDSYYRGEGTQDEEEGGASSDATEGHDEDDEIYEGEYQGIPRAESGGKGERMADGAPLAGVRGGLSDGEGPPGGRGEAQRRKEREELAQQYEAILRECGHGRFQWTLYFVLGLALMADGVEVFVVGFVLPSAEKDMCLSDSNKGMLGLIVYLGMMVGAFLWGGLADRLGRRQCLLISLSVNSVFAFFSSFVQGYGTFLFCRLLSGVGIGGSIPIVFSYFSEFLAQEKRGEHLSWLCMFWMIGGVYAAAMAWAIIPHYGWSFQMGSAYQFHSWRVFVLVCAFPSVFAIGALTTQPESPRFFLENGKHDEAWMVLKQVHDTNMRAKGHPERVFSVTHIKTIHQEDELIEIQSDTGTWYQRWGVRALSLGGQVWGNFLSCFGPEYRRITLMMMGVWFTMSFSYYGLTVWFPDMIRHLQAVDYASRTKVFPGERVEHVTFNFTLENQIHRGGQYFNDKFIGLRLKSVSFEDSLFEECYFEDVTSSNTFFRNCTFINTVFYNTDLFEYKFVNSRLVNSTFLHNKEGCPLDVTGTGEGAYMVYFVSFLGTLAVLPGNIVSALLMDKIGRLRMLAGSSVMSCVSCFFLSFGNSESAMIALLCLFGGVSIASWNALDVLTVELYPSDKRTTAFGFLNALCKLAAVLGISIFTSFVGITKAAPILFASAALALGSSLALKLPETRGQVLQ", "type": "in vivo, rhesus monkeys (Macaca mulatta)", "settings": "for Regional distribution volume (VT): 1TC model; for Regional non-displaceable binding potential (BPND): baseline scans (n = 4), reference region centrum semiovale", "method_in_brief": "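Fasted rhesus monkeys were immobilised with ketamine (10 mg/kg im) and maintained on isoflurane (1.5–2.5% in oxygen). Radiotracer was infused iv over 3 min after a transmission scan, and dynamic list-mode data were collected for 120 min. MR-defined ROIs gave time–activity curves. VT came from a 1TC model with metabolite-corrected arterial plasma input, and BPND from VT with centrum semiovale as reference.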"}, "human SV2A protein": {"target": "human SV2A protein", "settings": "cited from earlier work"}, "SV2A [2]": {"target": "T1, SV2A", "settings": "same dose of UCB-J (0.15 mg/kg), measured with [^11C]UCB-J; cited from earlier work"}, "SV2A [3]": {"target": "T1, SV2A", "assay": "SV2A occupancy from occupancy plot", "type": "in vivo, rhesus monkeys (Macaca mulatta)", "settings": "0.15 mg/kg UCB-J, 10 min before 5-[^18F]UCB-J injection", "method_in_brief": "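Baseline and blocking PET scans were run with iv radiotracer and arterial input. Regional VT came from 1TC kinetic modelling. Occupancy was derived from an occupancy plot of baseline regional VT against the baseline-minus-blocking VT difference.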"}, "[4]": {"assay": "Radiotracer free fraction", "type": "in vitro ADME, rhesus monkeys (Macaca mulatta)", "settings": "ultrafiltration; rhesus monkey plasma; n = 4", "method_in_brief": "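Plasma ultrafiltration was used. fP was taken as filtrate radioactivity concentration divided by total plasma activity, measured in triplicate per scan.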"}, "[5]": {"assay": "Plasma metabolite analysis", "type": "in vivo, rhesus monkeys (Macaca mulatta)", "settings": "30 min after injection; rhesus monkey arterial plasma; n = 4"}, "[6]": {"settings": "baseline scan, centrum semiovale"}, "[7]": {"settings": "baseline scan, cingulate cortex"}, "[8]": {"settings": "baseline scan, nucleus accumbens"}, "[9]": {"settings": "baseline scan, occipital cortex"}},
  "note": "Like-named read-outs stand apart in the source and are kept apart here.",
  "data": [
    {"compound": "Cc1cnccc1CN1C[C@H](c2cc(F)c(F)c([18F])c2)CC1=O", "note": "[(S)-5-[^18F]3, 4-(3,4-Difluoro-5-(fluoro-^18F)phenyl)-1-((3-methylpyridin-4-yl)methyl)pyrrolidin-2-one]", "values": [
      {"measurement": "specific binding in brain", "setting": "SV2A [1]; baseline scan, n = 1", "result": "lack of specific binding"},
      {"measurement": "Regional distribution volume (VT)", "setting": "SV2A [1]; baseline scan, amygdala", "result": 5.0, "unit": "mL/cm^−3"},
      {"measurement": "Regional distribution volume (VT)", "setting": "SV2A [1]; baseline scan, brainstem", "result": 5.7, "unit": "mL/cm^−3"},
      {"measurement": "Regional distribution volume (VT)", "setting": "SV2A [1]; baseline scan, caudate", "result": 6.6, "unit": "mL/cm^−3"},
      {"measurement": "Regional distribution volume (VT)", "setting": "SV2A [1]; [6]", "result": 6.9, "unit": "mL/cm^−3"},
      {"measurement": "Regional distribution volume (VT)", "setting": "SV2A [1]; baseline scan, cerebellum", "result": 5.7, "unit": "mL/cm^−3"},
      {"measurement": "Regional distribution volume (VT)", "setting": "SV2A [1]; [7]", "result": 7.2, "unit": "mL/cm^−3"},
      {"measurement": "Regional distribution volume (VT)", "setting": "SV2A [1]; baseline scan, frontal cortex", "result": 7.2, "unit": "mL/cm^−3"},
      {"measurement": "Regional distribution volume (VT)", "setting": "SV2A [1]; baseline scan, globus pallidus", "result": 6.3, "unit": "mL/cm^−3"},
      {"measurement": "Regional distribution volume (VT)", "setting": "SV2A [1]; baseline scan, hippocampus", "result": 5.7, "unit": "mL/cm^−3"},
      {"measurement": "Regional distribution volume (VT)", "setting": "SV2A [1]; baseline scan, insula", "result": 6.8, "unit": "mL/cm^−3"},
      {"measurement": "Regional distribution volume (VT)", "setting": "SV2A [1]; [8]", "result": 6.3, "unit": "mL/cm^−3"},
      {"measurement": "Regional distribution volume (VT)", "setting": "SV2A [1]; [9]", "result": 6.6, "unit": "mL/cm^−3"},
      {"measurement": "Regional distribution volume (VT)", "setting": "SV2A [1]; baseline scan, pons", "result": 6.1, "unit": "mL/cm^−3"},
      {"measurement": "Regional distribution volume (VT)", "setting": "SV2A [1]; baseline scan, putamen", "result": 6.6, "unit": "mL/cm^−3"},
      {"measurement": "Regional distribution volume (VT)", "setting": "SV2A [1]; baseline scan, temporal cortex", "result": 6.5, "unit": "mL/cm^−3"},
      {"measurement": "Regional distribution volume (VT)", "setting": "SV2A [1]; baseline scan, thalamus", "result": 6.3, "unit": "mL/cm^−3"}
    ]},
    {"compound": "Cc1cnccc1CN1C[C@H](c2cc(F)c(F)c(F)c2)CC1=O", "note": "[(S)-enantiomer]", "values": [
      {"measurement": "pIC50, binding affinity to human SV2A protein", "setting": "human SV2A protein", "result": 7.1}
    ]},
    {"compound": "Cc1cnccc1CN1C[C@@H](c2cc(F)c(F)c(F)c2)CC1=O", "note": "[UCB-J]", "values": [
      {"measurement": "SV2A occupancy by UCB-J", "setting": "SV2A [2]", "result": 87, "unit": "%"},
      {"measurement": "pIC50, binding affinity to human SV2A protein", "setting": "human SV2A protein", "result": 8.2},
      {"measurement": "SV2A occupancy by UCB-J", "setting": "SV2A [3]", "result": 73, "unit": "%"}
    ]},
    {"compound": "[11CH3]c1cnccc1CN1C[C@@H](c2cc(F)c(F)c(F)c2)CC1=O", "note": "[[^11C]UCB-J]", "values": [
      {"measurement": "Regional distribution volume (VT)", "setting": "SV2A [1]; baseline scan, amygdala", "result": "24.1 ± 2.2", "unit": "mL/cm^−3"},
      {"measurement": "Regional distribution volume (VT)", "setting": "SV2A [1]; baseline scan, brainstem", "result": "20.1 ± 2.8", "unit": "mL/cm^−3"},
      {"measurement": "Regional distribution volume (VT)", "setting": "SV2A [1]; baseline scan, caudate", "result": "40.3 ± 6.1", "unit": "mL/cm^−3"},
      {"measurement": "Regional distribution volume (VT)", "setting": "SV2A [1]; [6]", "result": "11.1 ± 1.6", "unit": "mL/cm^−3"},
      {"measurement": "Regional distribution volume (VT)", "setting": "SV2A [1]; baseline scan, cerebellum", "result": "30.5 ± 3.5", "unit": "mL/cm^−3"},
      {"measurement": "Regional distribution volume (VT)", "setting": "SV2A [1]; [7]", "result": "47.3 ± 7.5", "unit": "mL/cm^−3"},
      {"measurement": "Regional distribution volume (VT)", "setting": "SV2A [1]; baseline scan, frontal cortex", "result": "48.9 ± 7.4", "unit": "mL/cm^−3"},
      {"measurement": "Regional distribution volume (VT)", "setting": "SV2A [1]; baseline scan, globus pallidus", "result": "24.5 ± 3.1", "unit": "mL/cm^−3"},
      {"measurement": "Regional distribution volume (VT)", "setting": "SV2A [1]; baseline scan, hippocampus", "result": "31.3 ± 2.3", "unit": "mL/cm^−3"},
      {"measurement": "Regional distribution volume (VT)", "setting": "SV2A [1]; baseline scan, insula", "result": "47.7 ± 7.5", "unit": "mL/cm^−3"},
      {"measurement": "Regional distribution volume (VT)", "setting": "SV2A [1]; [8]", "result": "45.7 ± 6.2", "unit": "mL/cm^−3"},
      {"measurement": "Regional distribution volume (VT)", "setting": "SV2A [1]; [9]", "result": "45.1 ± 6.9", "unit": "mL/cm^−3"},
      {"measurement": "Regional distribution volume (VT)", "setting": "SV2A [1]; baseline scan, pons", "result": "19.8 ± 2.7", "unit": "mL/cm^−3"},
      {"measurement": "Regional distribution volume (VT)", "setting": "SV2A [1]; baseline scan, putamen", "result": "40.1 ± 6.8", "unit": "mL/cm^−3"},
      {"measurement": "Regional distribution volume (VT)", "setting": "SV2A [1]; baseline scan, temporal cortex", "result": "42.8 ± 6.7", "unit": "mL/cm^−3"},
      {"measurement": "Regional distribution volume (VT)", "setting": "SV2A [1]; baseline scan, thalamus", "result": "36.2 ± 5.2", "unit": "mL/cm^−3"},
      {"measurement": "Regional non-displaceable binding potential (BPND)", "setting": "SV2A [1]; amygdala", "result": "1.2 ± 0.4"},
      {"measurement": "Regional non-displaceable binding potential (BPND)", "setting": "SV2A [1]; brainstem", "result": "0.8 ± 0.2"},
      {"measurement": "Regional non-displaceable binding potential (BPND)", "setting": "SV2A [1]; caudate", "result": "2.7 ± 0.7"},
      {"measurement": "Regional non-displaceable binding potential (BPND)", "setting": "SV2A [1]; cerebellum", "result": "1.8 ± 0.3"},
      {"measurement": "Regional non-displaceable binding potential (BPND)", "setting": "SV2A [1]; cingulate cortex", "result": "3.3 ± 0.9"},
      {"measurement": "Regional non-displaceable binding potential (BPND)", "setting": "SV2A [1]; frontal cortex", "result": "3.5 ± 0.9"},
      {"measurement": "Regional non-displaceable binding potential (BPND)", "setting": "SV2A [1]; globus pallidus", "result": "1.2 ± 0.2"},
      {"measurement": "Regional non-displaceable binding potential (BPND)", "setting": "SV2A [1]; hippocampus", "result": "1.9 ± 0.3"},
      {"measurement": "Regional non-displaceable binding potential (BPND)", "setting": "SV2A [1]; insula", "result": "3.3 ± 0.8"},
      {"measurement": "Regional non-displaceable binding potential (BPND)", "setting": "SV2A [1]; nucleus accumbens", "result": "3.2 ± 0.7"},
      {"measurement": "Regional non-displaceable binding potential (BPND)", "setting": "SV2A [1]; occipital cortex", "result": "3.1 ± 0.7"},
      {"measurement": "Regional non-displaceable binding potential (BPND)", "setting": "SV2A [1]; pons", "result": "0.8 ± 0.2"},
      {"measurement": "Regional non-displaceable binding potential (BPND)", "setting": "SV2A [1]; putamen", "result": "2.6 ± 0.5"},
      {"measurement": "Regional non-displaceable binding potential (BPND)", "setting": "SV2A [1]; temporal cortex", "result": "2.9 ± 0.6"},
      {"measurement": "Regional non-displaceable binding potential (BPND)", "setting": "SV2A [1]; thalamus", "result": "2.3 ± 0.7"},
      {"measurement": "BPND values in all brain regions", "setting": "SV2A [1]; baseline scans, all brain regions", "result": "> 0.75"},
      {"measurement": "plasma free fraction (fp)", "setting": "[4]", "result": "43 ± 5", "unit": "%"},
      {"measurement": "intact parent radiotracer in plasma (parent fraction)", "setting": "[5]", "result": "47 ± 12", "unit": "%"}
    ]},
    {"compound": "CC[C@@H](C(N)=O)N1CCCC1=O", "note": "[levetiracetam]", "values": [
      {"measurement": "displacement of [^18F]UCB-J binding", "setting": "SV2A [1]; levetiracetam 30 mg/kg i.v. at 90 min after radiotracer administration, 180-min scan with 5-[^18F]UCB-J", "result": "rapid reduction in radiotracer binding"}
    ]}
  ]
}
